{
  "source": "ChEMBL document CHEMBL4428115",
  "about": "“Molecular docking studies, biological and toxicity evaluation of dihydroisoquinoline derivatives as potential anticancer agents” (Bioorg Med Chem, 2016)",
  "key": {"[1]": {"assay": "Selectivity index, ratio of IC50 for mouse BALB/3T3 cells to IC50 for human MCF7 cells", "assay_type": "toxicity", "conditions": "BALB/3T3 cells versus MCF7 cells, read-out: Ratio IC50", "method_in_brief": "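Selectivity index is the BALB/3T3 IC50 divided by the MCF-7 IC50. Both adherent lines were plated at 1 × 10^4 per well, dosed 24 h later with 0.01–1000 µg/mL (diluted from 20 mg/mL DMSO stock) for 72 h, then fixed with cold TCA and stained with SRB, reading at 540 nm. Triplicate wells; 3–5 repeat experiments.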"}, "[2]": {"tested_on": "CCRF-CEM", "assay": "Antiproliferative activity against human CCRF-CEM cells", "assay_type": "functional, cell-based"}, "[3]": {"tested_on": "HL-60", "assay": "Effect on Bcl-2 expression in human HL60 cells at 1 ug/ml after 72 hrs by Western-blot analysis", "assay_type": "functional, cell-based", "method_in_brief": "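HL-60 (2 × 10^5 cells/mL) treated 72 h at 1 µg/mL with DMSO control, then lysed in RIPA buffer with protease/phosphatase inhibitors. 100 µg protein resolved on 4–20% gels and transferred to nitrocellulose. Probed with rabbit primary antibody, fluorescein-linked anti-rabbit secondary, then anti-fluorescein–alkaline phosphatase with ECF substrate; fluorescence scanned. Densitometry normalized to actin, reported as fold change versus control.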"}, "[4]": {"assay": "Acute toxicity in Balbc/cmdb mouse assessed as clinical signs at 2000 mg/kg, po administered as single dose in third stage of experiment measured immediately post dose", "assay_type": "organism-based", "conditions": "in vivo", "method_in_brief": "(§1)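 Acute toxic class method per OECD Guideline 423 / EU Method B.1 tris, run in three stages of three female Balbc/cmdb mice each. Fasted about 3 h, then given a single dose by metal stomach tube in DMSO at 0.5 mL/100 g bw. Stage doses were 300, 2000, then 2000 mg/kg bw. General and detailed clinical observations daily for 14 days; body weights recorded.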"}, "[5]": {"assay": "Selectivity index, ratio of IC50 for mouse BALB/3T3 cells to IC50 for human PC3 cells", "assay_type": "toxicity", "conditions": "BALB/3T3 cells versus PC3 cells, read-out: Ratio IC50"}, "[6]": {"assay": "Selectivity index, ratio of IC50 for mouse BALB/3T3 cells to IC50 for human HL60 cells", "assay_type": "toxicity", "conditions": "BALB/3T3 cells versus HL60 cells, read-out: Ratio IC50", "method_in_brief": "(§2)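 Ratio of the BALB/3T3 IC50 to the HL-60 or HL-60/MX2 IC50. Cells were plated at 1 × 10^4 per well 24 h before dosing and exposed for 72 h to 0.01–1000 µg/mL from DMSO stock. BALB/3T3 was read by SRB (TCA fix, 540 nm) and the leukemia lines by MTT (4 h, SDS/DMF lysis, 570 nm). Triplicates; 3–5 experiments.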"}, "[7]": {"tested_on": "PC-3", "assay": "Antiproliferative activity against human PC3 cells", "assay_type": "functional, cell-based"}, "[8]": {"assay": "Antioxidant activity assessed as DPPH free radical scavenging activity", "assay_type": "functional"}, "[9]": {"tested_on": "HL-60", "assay": "Antiproliferative activity against human HL60 cells after 72 hrs by MTT assay", "assay_type": "functional, cell-based", "conditions": "HL-60, 72 h", "method_in_brief": "(§3)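 Leukemia cells seeded at 1 × 10^4 per well 24 h before adding compounds (0.01–1000 µg/mL from DMSO stock), exposed 72 h. MTT (5 mg/mL stock) added for 4 h, then DMF/SDS lysis mixture; absorbance at 570 nm read after 24 h. Triplicates per experiment, 3–5 repeats; IC50 calculated per experiment, reported as mean ± SD.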"}, "[10]": {"tested_on": "HL-60", "assay": "Cell cycle arrest in human HL60 cells assessed as accumulation at G0/G1 phase at 1 to 3 ug/ml after 72 hrs by propidium iodide staining based flow cytometry", "assay_type": "functional", "method_in_brief": "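HL-60 seeded at 2 × 10^5 cells/mL 24 h before treatment, exposed 72 h to 1 or 3 µg/mL, with DMSO solvent and cisplatin controls. Cells fixed in 70% ethanol at −20°C, treated with RNase 8 µg/mL at 37°C for 1 h, stained 30 min with PI 50 µg/mL at 4°C. DNA content by flow cytometry; three independent experiments, mean ± SD.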"}, "[11]": {"assay": "Selectivity index, ratio of IC50 for mouse BALB/3T3 cells to IC50 for human A549 cells"}, "[12]": {"tested_on": "Jurkat", "assay": "Antiproliferative activity against human Jurkat cells", "assay_type": "functional, cell-based"}, "[13]": {"assay": "Selectivity index, ratio of IC50 for mouse BALB/3T3 cells to IC50 for human HL60/MX2 cells", "assay_type": "toxicity", "conditions": "BALB/3T3 cells versus HL60/MX2 cells, read-out: Ratio IC50", "method_in_brief": "as §2"}, "[14]": {"assay": "Antiproliferative activity against human HCV29T cells", "assay_type": "functional, cell-based"}, "[15]": {"tested_on": "MCF10", "assay": "Antiproliferative activity against human MCF10 cells after 72 hrs by SRB assay", "assay_type": "cell-based", "conditions": "MCF10, 72 h", "method_in_brief": "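Adherent cells plated at 1 × 10^4 per well 24 h before treatment, then exposed 72 h to compounds diluted from 20 mg/mL DMSO stock (0.01–1000 µg/mL). Fixed in cold 50% TCA at 4°C for 1 h, stained with 0.4% sulforhodamine B, bound dye extracted with 10 mM Tris, OD at 540 nm. Triplicates, 3–5 experiments; IC50 per experiment, mean ± SD.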"}, "[16]": {"assay": "Selectivity index, ratio of IC50 for mouse BALB/3T3 cells to IC50 for human K562 cells", "assay_type": "toxicity", "conditions": "BALB/3T3 cells versus K562 cells, read-out: Ratio IC50"}, "[17]": {"assay": "Selectivity index, ratio of IC50 for mouse BALB/3T3 cells to IC50 for human HCV29T cells", "assay_type": "toxicity", "conditions": "BALB/3T3 cells versus HCV29T cells, read-out: Ratio IC50"}, "[18]": {"assay": "Selectivity index, ratio of IC50 for mouse BALB/3T3 cells to IC50 for human A498 cells"}, "[19]": {"assay": "Antiproliferative activity against human LoVo/DX cells", "assay_type": "functional, cell-based"}, "[20]": {"assay": "Acute toxicity in Balbc/cmdb mouse assessed as clinical signs at 2000 mg/kg, po administered as single dose in second stage of experiment measured for 14 days", "assay_type": "organism-based", "conditions": "in vivo, 336 h", "method_in_brief": "as §1"}, "[21]": {"tested_on": "LoVo", "assay": "Antiproliferative activity against human LoVo cells", "assay_type": "functional, cell-based"}, "[22]": {"tested_on": "HT-29", "assay": "Antiproliferative activity against human HT-29 cells at 290 uM", "assay_type": "functional, cell-based"}, "[23]": {"tested_on": "LoVo", "assay": "Potency index, ratio of bestatin IC50 to compound IC50 for human LoVo cells", "assay_type": "functional"}, "[24]": {"tested_on": "A549", "assay": "Antiproliferative activity against human A549 cells", "assay_type": "functional, cell-based"}, "[25]": {"tested_on": "MCF7", "assay": "Potency index, ratio of bestatin IC50 to compound IC50 for human MCF7 cells", "assay_type": "functional"}, "[26]": {"assay": "Acute toxicity in New Zealand albino rabbit assessed as conjunctiva at 0.068 g applied to conjunctival sac of eye measured 1 to 72 hrs post dose", "set-up": "species or system Oryctolagus cuniculus", "conditions": "in vivo, topical_or_ocular"}, "[27]": {"tested_on": "HL60/MX2", "assay": "Antiproliferative activity against human HL60/MX2 cells after 72 hrs by MTT assay", "assay_type": "functional, cell-based", "conditions": "HL60/MX2, 72 h", "method_in_brief": "as §3"}, "[28]": {"assay": "Antioxidant activity assessed as ABTS free radical scavenging activity", "assay_type": "functional"}, "[29]": {"assay": "Selectivity index, ratio of IC50 for human MCF10 cells to IC50 for human HL60 cells", "assay_type": "toxicity", "conditions": "MCF10 cells versus HL60 cells, read-out: Ratio IC50", "method_in_brief": "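Selectivity index is the ratio of the IC50 for the normal line to the IC50 for the cancer line. Both IC50 values come from 72 h antiproliferative assays: SRB for adherent cells, MTT for HL-60.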"}},
  "note": "Calls of active or inactive are those of the source. The calls are words filed in the database; no cut-off is given here.",
  "data": [
    {"smiles": "CCOC(=O)C1(C(=O)OCC)Cc2cc(OCc3ccccc3)cc(OCc3ccccc3)c2C=N1", "values": [
      {"measurement": "selectivity ratio", "setting": "[1]", "result": 3.7},
      {"measurement": "IC50", "setting": "[2]", "result": 0.7, "unit": "µM"},
      {"measurement": "Activity", "setting": "[3]", "result": "inactive"},
      {"measurement": "Activity", "setting": "[4]", "result": "Toxic"},
      {"measurement": "selectivity ratio", "setting": "[5]", "result": 8.5},
      {"measurement": "selectivity ratio", "setting": "[6]", "result": 5.8},
      {"measurement": "IC50", "setting": "[7]", "result": 4.2, "unit": "µM"},
      {"measurement": "IC50", "setting": "[8]", "result": 1000, "unit": "µM"},
      {"measurement": "IC50", "setting": "[9]", "result": 6.2, "unit": "µM"},
      {"measurement": "Activity", "setting": "[10]", "result": "Active"},
      {"measurement": "Ratio IC50", "setting": "[11]", "result": 2.7},
      {"measurement": "IC50", "setting": "[12]", "result": 14.4, "unit": "µM"},
      {"measurement": "selectivity ratio", "setting": "[13]", "result": 7},
      {"measurement": "IC50", "setting": "[14]", "result": 8.8, "unit": "µM"},
      {"measurement": "IC50", "setting": "[15]", "result": 40.2, "unit": "µM"},
      {"measurement": "selectivity ratio", "setting": "[16]", "result": 0.5},
      {"measurement": "selectivity ratio", "setting": "[17]", "result": 4.1},
      {"measurement": "Ratio IC50", "setting": "[18]", "result": 2.7},
      {"measurement": "IC50", "setting": "[19]", "result": 4.1, "unit": "µM"},
      {"measurement": "Activity", "setting": "[20]", "result": "Non-Toxic"},
      {"measurement": "IC50", "setting": "[21]", "result": 1.1, "unit": "µM"},
      {"measurement": "growth inhibition (GI)", "setting": "[22]", "result": "inactive"},
      {"measurement": "Ratio IC50", "setting": "[23]", "result": 212},
      {"measurement": "IC50", "setting": "[24]", "result": 13.1, "unit": "µM"},
      {"measurement": "Ratio IC50", "setting": "[25]", "result": 15},
      {"measurement": "Activity", "setting": "[26]", "result": "Non-Toxic"},
      {"measurement": "IC50", "setting": "[27]", "result": 5.1, "unit": "µM"},
      {"measurement": "Activity", "setting": "[28]", "result": "inactive"},
      {"measurement": "selectivity ratio", "setting": "[29]", "result": "4 to 8"}
    ]}
  ]
}
